Screens: PubChem, several laboratories
PG9 Ab binder = binds the HIV-1 gp120 antibody PG9; TR-FRET gp120-PG9 antibody binding; inhibition, % at 6.7 µM; 360,000 compounds, 0.43% hits; AID 624416; in the data active = inhibition above about 8.5%
MT1-MMP act inh = MT1-MMP (human) activation inhibition | AID 651647 | HT1080 RFP-PRO-GFP cells, GFP/RFP ratio fluorescence, overnight; percent of plate control window, DMSO zero | GFP/RFP ratio change, % at 20 µM | 360,000 compounds, 0.061% hits;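 active = GFP/RFP ratio change of at least 30% with cell ATP level not reduced by more than half and red fluorescence within 50% of control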
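Read-out: GFP/RFP fluorescence ratio; Test system: RFP-PRO-GFP reporter HT1080 cells; Compound dosing: single-point 20 µM compound, 1% DMSO; Times: overnight compound exposure at 37 °C.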
NR2E3 ag-1 = NR2E3 (human) agonism; GST-NR2E3/biotin-RetCOR TR-FRET, 1536-well; inhibition of corepressor binding, % at 4.78 µM; 320,000 compounds, 0.12% hits; Q9Y5X4;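 active = percent inhibition above the cutoff of mean plus 3 SD of all tested compounds, set per screening campaign, cut at about 20% in these data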
Target sequence (Q9Y5X4 whole entry, looked up): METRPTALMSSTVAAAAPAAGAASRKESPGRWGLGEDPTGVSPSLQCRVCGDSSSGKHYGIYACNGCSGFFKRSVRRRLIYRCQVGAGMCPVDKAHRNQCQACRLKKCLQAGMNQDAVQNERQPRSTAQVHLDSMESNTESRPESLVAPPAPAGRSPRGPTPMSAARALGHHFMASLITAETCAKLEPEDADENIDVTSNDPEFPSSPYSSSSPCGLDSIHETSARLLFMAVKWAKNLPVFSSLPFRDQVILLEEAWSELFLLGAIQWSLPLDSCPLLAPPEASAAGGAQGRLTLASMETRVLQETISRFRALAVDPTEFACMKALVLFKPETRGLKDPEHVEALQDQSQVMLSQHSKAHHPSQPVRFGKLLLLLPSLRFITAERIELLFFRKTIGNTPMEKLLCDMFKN
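Material: NR2E3–RetCOR corepressor complex / Amount: 1.35 nM GST-NR2E3 / Medium: Tris pH 7.5 / Compound: single nominal compound dose of 4.8 µM / Incubation: 5 h at 4 °C / Technique: TR-FRET, Eu(K)-anti-GST donor, streptavidin-D2 acceptor, ex 340, em 617/671 nm / Read-out basis: percent loss of FRET ratio relative to control wells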
NR2E3 ag-2 = activates human NR2E3 receptor; Q9Y5X4; CHO-S Gal4-NCOR/VP16-NR2E3 two-hybrid, luciferase; inhibition of corepressor binding, % at 3.98 µM; 360,000 compounds, 0.35% hits;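 active = inhibition above the mean of all tested compounds plus 3 SD, cut at about 70% in these data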;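 also: higher means lower luciferase signal from less NR2E3 corepressor binding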
SKN-1 inh = inhibitors of C. elegans SKN-1; 360,000 compounds, 0.49% hits; C. elegans VP596 Pgst-4::GFP/RFP ratio, acrylamide-induced, 24 h; inhibition, % at 21.8 µM; AID 624304;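 active = interference check ratio from 0.5 to 1.5 plus GFP to RFP signal ratio inhibition reaching or exceeding a fixed threshold, cut at about 30% in these data, passing the limit was not always enough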
Rev-erbA mod = modulates human Rev-erb alpha binding to DNA | P20393 | Rev-erbα–FITC-DNA binding, fluorescence polarization, 90 min | activity, % at 10 µM | 370,000 compounds, 0.79% hits | AID 1259318;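 active = activity above about 14%, limit read from the data; passing the limit was not always enough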
NR2E3 ag conf = NR2E3 agonism confirmed in two-hybrid assay; shares compounds with NR2E3 ag-2; CHO-S mammalian two-hybrid NR2E3-NCOR, luciferase luminescence; inhibition, % at 3.98 µM; 2,300 compounds, 51% hits;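 active = average inhibition above a cutoff equal to the mean inhibition of all tested compounds plus one SD, cut at about 70% in these data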
GAL4-VP16 luc = GAL4-VP16 reporter inhibition in NR2E3 agonist counterscreen; shares compounds with NR2E3 ag-2; CHO-S GAL4-VP16 luciferase reporter, luminescence; inhibition, % at 3.98 µM; 2,300 compounds, 29% hits; AID 624379;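 active = mean inhibition above a cutoff equal to the average over all tested compounds plus one standard deviation, cut at about 70% in these data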;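 also: luciferase from a UAS reporter driven by GAL4-VP16 transactivation; higher means less reporter light so more repression of VP16 activity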
Each line names hits and unclear results; the compound was inactive in the other large screens (follow-up assays come after a bar, where shown). In the library only some 1.9% were active in any assay of this set; here they are far more common.

COC(=O)[C@]12C[C@H](CC(=O)N3CCC(c4ccccc4)CC3)C(=O)N(Cc3ccccc3)C1=C[C@H](C1CCCC1)O[C@@H]2C	none (no result: MT1-MMP act inh, NR2E3 ag-1, NR2E3 ag-2, SKN-1 inh)
Cn1nc(CC(=O)Nc2ccc3c(c2)OCCO3)c2ccccc2c1=O	NR2E3 ag-2 98 | NR2E3 ag conf 92 | GAL4-VP16 luc 73
Cc1ccc(S(=O)(=O)N2OC(c3ccccc3)C[C@H]2CC=C(c2ccccc2)c2ccccc2)cc1 (stereo not given in full)	none (no result: PG9 Ab binder, MT1-MMP act inh, NR2E3 ag-1, NR2E3 ag-2, SKN-1 inh)
Cc1cc(C(=O)COC(=O)c2ccccc2Br)c(C)n1CC1CCCO1 (stereo not given)	NR2E3 ag-2 88.8 | NR2E3 ag conf 80.5 | GAL4-VP16 luc 70.8
O=c1/c(=C/c2ccc(O)cc2)sc2n1CCCN=2	none
CCOC(=O)c1sc(=NC(=O)c2ccc(C)c(C)c2)n(C)c1C	none
C=CCSc1ncnc2c1oc1nc3c(cc12)COC(C)(C)C3	none
COC(=O)[C@]12C[C@H](CC(=O)N3CCOCC3)C(=O)N(Cc3ccc4c(c3)OCO4)C1=C[C@H](COCc1ccccc1)O[C@@H]2C	none (no result: MT1-MMP act inh, NR2E3 ag-1, NR2E3 ag-2, SKN-1 inh)
COc1ccc(CCNC(=O)C2CC3Cn4c(nc5cc6ccccc6cc54)C3N2C)cc1 (stereo not given)	none | NR2E3 ag conf inactive | GAL4-VP16 luc inactive
C=CS(=O)(=O)N(Cc1ccc(Cl)c(Cl)c1)C[C@@H](O)CO	none (no result: PG9 Ab binder, NR2E3 ag-1, Rev-erbA mod) | NR2E3 ag conf inactive | GAL4-VP16 luc inactive
CCCCCOC(=O)c1[nH]c2c(c1C)C(=O)CC(c1ccco1)C2 (stereo not given)	none (no result: PG9 Ab binder, Rev-erbA mod) | NR2E3 ag conf inactive | GAL4-VP16 luc inactive
CCn1c(CSc2ncn[nH]2)nc2cc(C(=O)O)ccc21	none
CS(=O)(=O)N1CCc2cc(S(=O)(=O)Nc3ccc4oc5c(c4c3)CCCC5)ccc21	none | NR2E3 ag conf 79 | GAL4-VP16 luc inactive
COc1ccc(C2CC(=O)C(c3ccc(F)cc3)=CN2Cc2ccccc2)cc1 (stereo not given)	none (no result: MT1-MMP act inh, NR2E3 ag-1, NR2E3 ag-2, SKN-1 inh)
CCc1nc(NCc2ccccc2)c(C#N)c2c1CCCC2	none
Cc1cc(C(=O)COC(=O)c2ccccc2O)c(C)n1CC1CCCO1 (stereo not given)	NR2E3 ag-2 94.9 | NR2E3 ag conf 88.6 | GAL4-VP16 luc 79.9
N=C1SCC(=O)N1c1ncc(Cc2cccc(Cl)c2)s1	NR2E3 ag-2 100.3 (no result: NR2E3 ag-1) | NR2E3 ag conf 97.5 | GAL4-VP16 luc inactive
O=C(NNC(=O)c1ccccc1-c1ccccc1C(=O)O)c1ccccc1	none
COc1ccc(/C=N/n2c(=O)[nH]c3c([nH]c4ccc(Cl)cc43)c2=O)cc1CN1CCCCC1	none
CC1=CCC(C(=O)O)C(C(=O)Nc2ccc(-c3nc4ccc(C)cc4s3)cc2)C1 (stereo not given)	none | NR2E3 ag conf inactive | GAL4-VP16 luc inactive
Cc1ccccc1OCCn1cc(C(=S)N2CCCC2)c2ccccc21	none
CCN1C(=O)N(C(C)=O)[C@@H]2C[C@H](C(=O)N3CCCC3)[C@H](C)[C@H](c3ccccc3)C[C@@H]21	none (no result: MT1-MMP act inh, NR2E3 ag-1, NR2E3 ag-2, SKN-1 inh)
CCCCCc1ccc(-c2n[nH]c(=O)c3ccccc23)cc1	none (no result: PG9 Ab binder, MT1-MMP act inh, NR2E3 ag-1, NR2E3 ag-2, SKN-1 inh)
CC(C)Nc1nc(NCCOc2ccccc2Cl)c2sc(-c3ccccc3)cc2n1	none (no result: NR2E3 ag-1) | NR2E3 ag conf inactive | GAL4-VP16 luc inactive
COCC1CCN(C(=O)c2cc(COc3cccc4cnccc34)on2)CC1	NR2E3 ag-2 90.5 | NR2E3 ag conf 72.1 | GAL4-VP16 luc inactive
COc1cccc(-c2nnc3n2N=C(C(C)(C)C)CS3)c1	none | NR2E3 ag conf inactive | GAL4-VP16 luc inactive
Cc1cc(C(=O)CSc2nnc(N)s2)c(C)n1Cc1cccs1	none
C[C@@H]1Cc2cc(O)c(O)c(O)c2C(=O)O1	none (no result: PG9 Ab binder, MT1-MMP act inh, NR2E3 ag-1, NR2E3 ag-2, SKN-1 inh)
